# Results reported in paper PMC11904594 (Current Research in Microbial Sciences, 2025).
# Key:
# [1] = tested on: P. aeruginosa ATCC 27,853; experiment: Minimum bactericidal concentration; format: cell-based, Pseudomonas aeruginosa; settings: lowest concentration reducing at least 99.9 % of growth, plated on LB, 37 °C, 24 h, triplicate
# [2] = tested on: A. baumannii Ab-1; experiment: MIC, broth microdilution; format: cell-based, Acinetobacter baumannii; settings: MHB II, 10^6 CFU/ml, 37 °C, 24 h, triplicate
# In short: (§1)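 Broth microdilution per CLSI. Strains were freshly plated on LB agar from glycerol stocks; the colistin-resistant lpxD mutant was plated on LB with 10 µg/ml colistin. Inoculum was 10^6 CFU/ml in Mueller Hinton broth II with two-fold dilutions of test compound from 100 to 0.10 µg/ml, incubated at 37 °C for 24 h. MIC was the lowest concentration with no growth.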
# [3] = tested on: A. baumannii ATCC 19,606; experiment: Minimum bactericidal concentration; format: cell-based, Acinetobacter baumannii; settings: lowest concentration reducing at least 99.9 % of growth, plated on LB, 37 °C, 24 h, triplicate
# [4] = tested on: P. aeruginosa (ST175–1); experiment: MIC, broth microdilution; format: cell-based, Pseudomonas aeruginosa; settings: MHB II, 10^6 CFU/ml, 37 °C, 24 h, triplicate
# In short: as §1
# [5] = tested on: E. coli ATCC 25,922; experiment: MIC, broth microdilution; format: cell-based, Escherichia coli; settings: MHB II, 10^6 CFU/ml, 37 °C, 24 h, triplicate
# In short: as §1
# [6] = tested on: E. coli ATCC 25,922; experiment: Inhibition of biofilm formation; format: cell-based, Escherichia coli; settings: ¼ MIC
# In short: (§2)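 Medium was discarded, wells washed with PBS, and biofilm stained with 1 % crystal violet for 15 min at room temperature. After two PBS washes, stain was eluted in 70 % ethanol and read at 595 nm. SBF = (OD595 − OD595 […])/OD600: weak ≤0.5, moderate 0.5–1, strong >1. Triplicate; Kruskal-Wallis with Dunn's test.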
# [7] = tested on: S. aureus ATCC 29,213; experiment: MIC, broth microdilution; format: cell-based, Staphylococcus aureus; settings: MHB II, 10^6 CFU/ml, 37 °C, 24 h, triplicate
# In short: as §1
# [8] = tested on: 11 bacterial strains (S. aureus, P. aeruginosa, A. baumannii, K. pneumoniae, E. coli); experiment: Antimicrobial activity screening, summary over groups of strains; format: cell-based; settings: 50 µg/ml screen
# [9] = tested on: A. baumannii IB010; experiment: MIC, broth microdilution; format: cell-based, Acinetobacter baumannii; settings: MHB II, 10^6 CFU/ml, 37 °C, 24 h, triplicate
# In short: as §1
# [10] = tested on: P. aeruginosa ST175–1; experiment: Inhibition of biofilm formation; format: cell-based, Pseudomonas aeruginosa; settings: ¼ MIC
# In short: as §2
# [11] = tested on: K. pneumoniae CG258; experiment: Minimum bactericidal concentration; format: cell-based, Klebsiella pneumoniae; settings: lowest concentration reducing at least 99.9 % of growth, plated on LB, 37 °C, 24 h, triplicate
# [12] = tested on: A. baumannii Ab-1; experiment: Inhibition of biofilm formation; format: cell-based, Acinetobacter baumannii; settings: ¼ MIC
# In short: as §2
# [13] = tested on: A. baumannii Ab-1; experiment: Minimum bactericidal concentration; format: cell-based, Acinetobacter baumannii; settings: lowest concentration reducing at least 99.9 % of growth, plated on LB, 37 °C, 24 h, triplicate
# [14] = tested on: K. pneumoniae ATCC 43,816; experiment: MIC, broth microdilution; format: cell-based, Klebsiella pneumoniae; settings: MHB II, 10^6 CFU/ml, 37 °C, 24 h, triplicate
# In short: as §1
# [15] = tested on: K. pneumoniae ATCC 43,816; experiment: Inhibition of biofilm formation; format: cell-based, Klebsiella pneumoniae; settings: ¼ MIC
# In short: as §2
# [16] = tested on: A. baumannii ATCC 19,606; experiment: Inhibition of biofilm formation; format: cell-based, Acinetobacter baumannii; settings: ¼ MIC
# In short: as §2
# [17] = tested on: E. coli ATCC 25,922; experiment: Minimum bactericidal concentration; format: cell-based, Escherichia coli; settings: lowest concentration reducing at least 99.9 % of growth, plated on LB, 37 °C, 24 h, triplicate
# [18] = tested on: K. pneumoniae ATCC 43,816; experiment: Minimum bactericidal concentration; format: cell-based, Klebsiella pneumoniae; settings: lowest concentration reducing at least 99.9 % of growth, plated on LB, 37 °C, 24 h, triplicate
# [19] = Stability in human serum; format: in vitro ADME; settings: 25 % (v/v)
# In short: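 Test compound was added to RPMI with human serum pre-equilibrated at 37 °C, giving 333.33 µM final compound and 25 % (v/v) final serum. Mixtures were stirred at 37 °C for 10, 30, 45 or 60 min. Proteins were precipitated with 96 % ethanol, cooled at 4 °C for 15 min and spun at 14,000 g. Supernatants were run on C18 RP-HPLC (TFA/CH3CN gradient, 220 nm); degradation was taken from loss of native peak area. Duplicate.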
# [20] = tested on: Galleria mellonella larvae; experiment: In vivo toxicity in Galleria mellonella larvae; settings: G. mellonella larvae, 50 µg/larvae (10 μl of 5 mg/ml), 30 °C, N=10 per group
# In short: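 Sixth-instar Galleria mellonella larvae (200–300 mg) were held in sawdust at 4 °C until use. Groups of ten were injected with 10 μl of test compound, colistin or 0.9 % NaCl saline control into the second rear proleg, then kept at 30 °C.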
# [21] = tested on: E. coli ESBL 1057.1; experiment: Minimum bactericidal concentration; format: cell-based, Escherichia coli; settings: lowest concentration reducing at least 99.9 % of growth, plated on LB, 37 °C, 24 h, triplicate
# [22] = tested on: S. aureus ATCC 29,213; experiment: Minimum bactericidal concentration; format: cell-based, Staphylococcus aureus; settings: lowest concentration reducing at least 99.9 % of growth, plated on LB, 37 °C, 24 h, triplicate
# [23] = tested on: P. aeruginosa (ST175–1); experiment: Minimum bactericidal concentration; format: cell-based, Pseudomonas aeruginosa; settings: lowest concentration reducing at least 99.9 % of growth, plated on LB, 37 °C, 24 h, triplicate
# [24] = tested on: A. baumannii IB010; experiment: Minimum bactericidal concentration; format: cell-based, Acinetobacter baumannii; settings: lowest concentration reducing at least 99.9 % of growth, plated on LB, 37 °C, 24 h, triplicate
# [25] = tested on: K. pneumoniae CG258; experiment: Time-kill assay; format: cell-based, Klebsiella pneumoniae; settings: peptide at 2× MIC
# In short: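 Broth without compound was the growth control. Samples taken at 0, 3, 6 and 24 h were diluted and plated on MH II agar for CFU counts. Each curve was run at least in duplicate.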
# [26] = tested on: 11 bacterial strains; experiment: MBC, summary over all strains; format: cell-based; settings: highest value over all strains, converted to molar
# In short: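 The no-peptide growth well, serially diluted and plated, served as reference. Percent growth was calculated from CFU counts; MBC was the lowest concentration giving ≥99.9 % reduction (CLSI). Triplicate.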
# [27] = tested on: S. aureus MRSA USA 300; experiment: Minimum bactericidal concentration; format: cell-based, Staphylococcus aureus; settings: lowest concentration reducing at least 99.9 % of growth, plated on LB, 37 °C, 24 h, triplicate
# [28] = tested on: K. pneumoniae CG258; experiment: MIC, broth microdilution; format: cell-based, Klebsiella pneumoniae; settings: MHB II, 10^6 CFU/ml, 37 °C, 24 h, triplicate
# In short: as §1
# [29] = tested on: A. baumannii ATCC 19,606; experiment: MIC, broth microdilution; format: cell-based, Acinetobacter baumannii; settings: MHB II, 10^6 CFU/ml, 37 °C, 24 h, triplicate
# In short: as §1
# [30] = tested on: S. aureus MRSA USA 300; experiment: MIC, broth microdilution; format: cell-based, Staphylococcus aureus; settings: MHB II, 10^6 CFU/ml, 37 °C, 24 h, triplicate
# In short: as §1
# [31] = tested on: E. coli ESBL 1057.1; experiment: MIC, broth microdilution; format: cell-based, Escherichia coli; settings: MHB II, 10^6 CFU/ml, 37 °C, 24 h, triplicate
# In short: as §1
# [32] = tested on: P. aeruginosa ATCC 27,853; experiment: MIC, broth microdilution; format: cell-based, Pseudomonas aeruginosa; settings: MHB II, 10^6 CFU/ml, 37 °C, 24 h, triplicate
# In short: as §1
compound,measurement,setting,value
CC[C@H](C)[C@H](NC(=O)[C@H](CCCCN)NC(=O)[C@H](CCCCN)NC(=O)[C@H](Cc1ccccc1)NC(=O)[C@H](CC(C)C)NC(=O)[C@H](CCCCN)NC(=O)[C@@H](N)CCCCN)C(=O)N[C@@H](CC(C)C)C(=O)N[C@@H](CCCCN)C(=O)N[C@@H](Cc1ccccc1)C(=O)N[C@@H](CC(C)C)C(N)=O [BP76],MBC,[1],50 µg/mL
same,MIC,[2],12.5 µg/mL
same,MBC,[3],6.25 µg/mL
same,MIC,[4],50 µg/mL
same,MIC,[5],6.25 µg/mL
same,production of biofilm,[6],reduced production of biofilm
same,MIC,[7],25 µg/mL
same,growth inhibition of all the strains,"[8]; all strains, Gram-negative and Gram-positive",≈ 90%
same,MIC,[9],25 µg/mL
same,SBF index compared to BP607,[10],reduced SBF indices compared to BP607
same,MBC,[11],6.25 µg/mL
same,SBF index compared to BP607,[12],reduced SBF indices compared to BP607
same,MBC,[13],12.5 µg/mL
same,MIC,[14],12.5 µg/mL
same,SBF index compared to BP607,[15],reduced SBF indices compared to BP607
same,SBF index compared to BP607,[16],reduced SBF indices compared to BP607
same,MBC,[17],6.25 µg/mL
same,MBC,[18],12.5 µg/mL
same,"remaining at 1 h, 333.33 µM",[19],15%
same,survival after 24h,[20],100%
same,MBC,[21],12.5 µg/mL
same,MBC,[22],25 µg/mL
same,MBC,[23],50 µg/mL
same,MBC,[24],25 µg/mL
same,bactericidal activity in time-kill assay,[25]; 6 h,able to reduce growth to bactericidal level
same,bactericidal activity in time-kill assay,[25]; 24 h,not at 24 h
same,highest MBC observed,[26],40 µM
same,MBC,[27],50 µg/mL
same,MIC,[28],6.25 µg/mL
same,MIC,[29],6.25 µg/mL
same,MIC,[30],50 µg/mL
same,MIC,[31],12.5 µg/mL
same,MIC,[32],50 µg/mL
CC[C@H](C)[C@H](NC(=O)[C@H](CCCCN)NC(=O)[C@H](CCCCN)NC(=O)[C@H](Cc1ccccc1)NC(=O)[C@H](CC(C)C)NC(=O)[C@H](CCCCN)NC(=O)[C@H](CCCCN)NS(=O)(=O)c1ccc(C)cc1)C(=O)N[C@@H](CC(C)C)C(=O)N[C@@H](CCCCN)C(=O)N[C@@H](CCCCN)C(=O)N[C@@H](CC(C)C)C(N)=O [BP125],"growth inhibition in all strains except both K. pneumoniae and E. coli ATCC 25,922",[8],≥ 83%
